Laboratory results reported in ChEMBL document CHEMBL4368943 (J Med Chem, 2019).
Activity calls are given as the source filed them. No cut-off for these calls is given here.

Key:
[1] = tested on: MCF7; experiment: Antiproliferative activity against human MCF7 cells at 10 to 300 nM after 5 days by crystal violet staining based assay; assay type: functional, cell-based
Procedure, shortened: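 MCF-7 cells in DMEM with 10% FBS and penicillin/streptomycin, passages 3−8, exposed to compounds at 10, 100 and 300 nM for 5 days, then fixed and stained with crystal violet.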

[2] = tested on: MCF7; experiment: Inhibition of cell growth in human MCF7 cells after 4 days by wst-8-based colorimetric analysis; assay type: functional; conditions: MCF7, 96 h
Procedure, shortened: (§1)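 Cells seeded at 1500/well overnight, then exposed to graded compound doses for 4 days. Growth read by colorimetric WST-8 assay. GI50 from fitted curves. MCF-7 cells were kept in DMEM, 10% FBS, passages 3−8; human mammary epithelial cells were run the same way.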

[3] = tested on: MCF7; experiment: Inhibition of cell growth in human MCF7 cells after 4 days by wst-8-based colorimetric analysis relative to control; assay type: functional; procedure, shortened: as §1
[4] = target: T1, von Hippel-Lindau disease tumor suppressor/Estrogen receptor/Cullin-2 (Homo sapiens, UniProt P03372+P40337+Q13617); experiment: Protac activity against VHL/cullin2/ERalpha in human MCF7 cells assessed as ERalpha degradation by measuring ER protein/GADPH ratio at 1000 nM after 4 hrs by Western blot analysis relative to control; assay type: cell-based
T1 sequence (P03372 whole entry, looked up): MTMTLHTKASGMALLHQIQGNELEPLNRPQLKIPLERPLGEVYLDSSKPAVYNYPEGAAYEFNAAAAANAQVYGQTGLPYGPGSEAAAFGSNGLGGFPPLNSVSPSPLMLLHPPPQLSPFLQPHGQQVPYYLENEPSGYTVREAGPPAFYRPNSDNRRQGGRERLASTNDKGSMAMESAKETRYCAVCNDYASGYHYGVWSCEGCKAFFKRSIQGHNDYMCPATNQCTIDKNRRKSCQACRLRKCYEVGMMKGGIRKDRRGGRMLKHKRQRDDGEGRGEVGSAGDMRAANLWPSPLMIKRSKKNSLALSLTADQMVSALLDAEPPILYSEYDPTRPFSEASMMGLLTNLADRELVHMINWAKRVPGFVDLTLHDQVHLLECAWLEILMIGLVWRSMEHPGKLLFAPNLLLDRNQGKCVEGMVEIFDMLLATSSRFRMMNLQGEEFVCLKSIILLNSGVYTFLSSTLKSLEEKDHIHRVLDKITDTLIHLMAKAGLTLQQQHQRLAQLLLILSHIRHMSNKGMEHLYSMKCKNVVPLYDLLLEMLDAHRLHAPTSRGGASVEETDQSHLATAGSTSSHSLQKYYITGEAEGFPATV
T1 sequence (P40337 whole entry, looked up): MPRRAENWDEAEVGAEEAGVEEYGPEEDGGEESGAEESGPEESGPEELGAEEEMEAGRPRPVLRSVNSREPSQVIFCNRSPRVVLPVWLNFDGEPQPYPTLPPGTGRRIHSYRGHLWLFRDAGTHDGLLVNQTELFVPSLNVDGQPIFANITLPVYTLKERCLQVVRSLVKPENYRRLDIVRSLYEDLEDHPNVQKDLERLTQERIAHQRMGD
T1 sequence (Q13617 whole entry, looked up): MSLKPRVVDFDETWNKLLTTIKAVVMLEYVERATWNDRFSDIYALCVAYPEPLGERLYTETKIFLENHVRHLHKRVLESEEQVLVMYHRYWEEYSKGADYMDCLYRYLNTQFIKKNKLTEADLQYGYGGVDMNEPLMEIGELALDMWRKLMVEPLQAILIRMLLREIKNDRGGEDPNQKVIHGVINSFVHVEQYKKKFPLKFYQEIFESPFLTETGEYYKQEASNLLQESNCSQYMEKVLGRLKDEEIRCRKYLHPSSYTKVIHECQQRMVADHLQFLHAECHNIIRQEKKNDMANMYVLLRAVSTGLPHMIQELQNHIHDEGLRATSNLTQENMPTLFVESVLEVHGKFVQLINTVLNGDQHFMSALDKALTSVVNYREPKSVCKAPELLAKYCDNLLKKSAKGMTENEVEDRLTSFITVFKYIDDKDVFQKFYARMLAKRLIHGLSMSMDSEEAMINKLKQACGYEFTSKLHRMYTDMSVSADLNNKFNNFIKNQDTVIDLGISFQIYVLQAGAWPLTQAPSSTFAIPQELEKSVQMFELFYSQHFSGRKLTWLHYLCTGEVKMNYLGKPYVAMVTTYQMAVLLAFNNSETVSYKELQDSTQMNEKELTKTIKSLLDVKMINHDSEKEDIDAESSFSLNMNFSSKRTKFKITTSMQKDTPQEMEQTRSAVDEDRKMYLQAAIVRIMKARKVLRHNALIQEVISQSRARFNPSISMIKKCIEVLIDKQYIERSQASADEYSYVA
Procedure, shortened: (§2)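 MCF-7 cells (DMEM, 10% FBS, passages 3−8) exposed 4 h. Lysed in RIPA with protease inhibitors; equal protein on 10% SDS-PAGE, PVDF, anti-ERα blot. Membranes stripped and reprobed for GAPDH. ERα/GAPDH ratio normalized to DMSO = 100; DC50 from densitometry of the dose series.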

[5] = target: T1, von Hippel-Lindau disease tumor suppressor/Estrogen receptor/Cullin-2; experiment: Protac activity against VHL/cullin2/ERalpha in human MCF7 cells assessed as ERalpha degradation by measuring ER protein/GADPH ratio at 10 nM after 4 hrs by Western blot analysis relative to control; assay type: cell-based; procedure, shortened: as §2
[6] = target: T1, von Hippel-Lindau disease tumor suppressor/Estrogen receptor/Cullin-2; experiment: Protac activity against VHL/cullin2/ERalpha in human MCF7 cells assessed as ERalpha degradation by measuring ER protein/GADPH ratio at 100 nM after 4 hrs by Western blot analysis relative to control; assay type: cell-based; procedure, shortened: as §2
[7] = target: T1, von Hippel-Lindau disease tumor suppressor/Estrogen receptor/Cullin-2; experiment: Protac activity against VHL/cullin2/ERalpha in human MCF7 cells assessed as ERalpha degradation by measuring ER protein/GADPH ratio at 1 nM after 4 hrs by Western blot analysis relative to control; assay type: cell-based; procedure, shortened: as §2
[8] = target: T1, von Hippel-Lindau disease tumor suppressor/Estrogen receptor/Cullin-2; experiment: Protac activity against VHL/cullin2/ERalpha in human MCF7 cells assessed as ERalpha degradation by measuring reduction in ER protein level pre-treated with raloxifene for 2 hrs followed by compound exposure at 30 nM for 4 hrs by Western blot analysis; assay type: cell-based
[9] = Binding affinity to His-TEV-tagged VHL (54 to 213 residues) (unknown origin)/Elongin B (1 to 118 residues)/Elongin C (1 to 96 residues) expressed in Escherichia coli BL21(DE3) by FP assay; parameters: species or system Homo sapiens
Procedure, shortened: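 Competitive FP. Tracer is a fluorescent VHL ligand (Kd 2.3 nM). VHL–ElonginB/C complex and tracer each at 5 nM final, preincubated. Compound in DMSO (5 µL into 95 µL) for 60 min at room temperature with shaking. Ex 485/em 530 nm. IC50 by nonlinear regression; Ki from probe KD and protein/probe concentrations. Duplicate, three independent experiments.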

[10] = target: T2, Protein cereblon/Estrogen receptor/Cullin-4A (Homo sapiens) (UniProt P03372+Q96SW2+Q13619); experiment: Protac activity against cereblon/cullin 4A/ERalpha in human MCF7 cells assessed as ERalpha degradation by measuring ER protein/GADPH ratio at 1 nM after 4 hrs by Western blot analysis relative to control; assay type: cell-based; procedure, shortened: as §2
T2 sequence (P03372 whole entry, looked up): as the sequence (P03372 whole entry, looked up) above
T2 sequence (Q13619 whole entry, looked up): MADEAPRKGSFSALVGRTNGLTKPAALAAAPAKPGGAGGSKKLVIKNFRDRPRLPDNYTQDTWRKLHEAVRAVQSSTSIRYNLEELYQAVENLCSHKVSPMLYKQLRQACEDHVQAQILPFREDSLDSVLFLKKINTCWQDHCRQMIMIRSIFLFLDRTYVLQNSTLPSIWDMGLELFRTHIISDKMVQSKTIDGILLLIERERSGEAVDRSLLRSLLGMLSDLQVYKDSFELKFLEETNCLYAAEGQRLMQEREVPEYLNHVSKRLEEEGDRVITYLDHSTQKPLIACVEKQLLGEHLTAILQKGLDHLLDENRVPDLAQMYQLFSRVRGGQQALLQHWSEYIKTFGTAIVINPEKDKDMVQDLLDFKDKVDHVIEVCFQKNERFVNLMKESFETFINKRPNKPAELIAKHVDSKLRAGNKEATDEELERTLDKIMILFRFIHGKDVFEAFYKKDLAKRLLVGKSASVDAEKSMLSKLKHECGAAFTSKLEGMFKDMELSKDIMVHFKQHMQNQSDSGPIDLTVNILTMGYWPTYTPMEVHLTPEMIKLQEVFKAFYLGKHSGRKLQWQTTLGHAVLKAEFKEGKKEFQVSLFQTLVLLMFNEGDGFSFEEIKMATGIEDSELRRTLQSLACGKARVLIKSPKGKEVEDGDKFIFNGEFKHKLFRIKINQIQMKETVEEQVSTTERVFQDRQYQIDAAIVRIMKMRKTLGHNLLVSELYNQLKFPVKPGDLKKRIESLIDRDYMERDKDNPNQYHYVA
T2 sequence (Q96SW2 whole entry, looked up): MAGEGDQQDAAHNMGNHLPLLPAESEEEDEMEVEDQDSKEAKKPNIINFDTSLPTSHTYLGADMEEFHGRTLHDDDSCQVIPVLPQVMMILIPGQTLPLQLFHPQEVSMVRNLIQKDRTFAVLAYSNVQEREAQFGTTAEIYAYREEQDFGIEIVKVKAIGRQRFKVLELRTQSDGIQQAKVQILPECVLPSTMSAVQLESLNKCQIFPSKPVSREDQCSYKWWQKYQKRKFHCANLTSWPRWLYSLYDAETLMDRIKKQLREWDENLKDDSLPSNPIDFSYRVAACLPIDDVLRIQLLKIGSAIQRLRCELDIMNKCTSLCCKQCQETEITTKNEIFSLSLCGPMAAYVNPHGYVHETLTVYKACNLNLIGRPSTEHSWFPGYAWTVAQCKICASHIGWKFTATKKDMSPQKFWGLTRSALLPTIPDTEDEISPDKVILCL

[11] = target: T2, Protein cereblon/Estrogen receptor/Cullin-4A (Homo sapiens); experiment: Protac activity against cereblon/cullin 4A/ERalpha in human MCF7 cells assessed as ERalpha degradation by measuring ER protein/GADPH ratio at 1000 nM after 4 hrs by Western blot analysis relative to control; assay type: cell-based; procedure, shortened: as §2
[12] = target: T2, Protein cereblon/Estrogen receptor/Cullin-4A (Homo sapiens); experiment: Protac activity against cereblon/cullin 4A/ERalpha in human MCF7 cells assessed as ERalpha degradation by measuring ER protein/GADPH ratio at 100 nM after 4 hrs by Western blot analysis relative to control; assay type: cell-based; procedure, shortened: as §2
[13] = target: T2, Protein cereblon/Estrogen receptor/Cullin-4A (Homo sapiens); experiment: Protac activity against cereblon/cullin 4A/ERalpha in human MCF7 cells assessed as ERalpha degradation by measuring ER protein/GADPH ratio at 10 nM after 4 hrs by Western blot analysis relative to control; assay type: cell-based; procedure, shortened: as §2

Question: For `C[C@]12CC[C@@H]3c4ccc(O)cc4C[C@@H](CCCCCCCCC[S+]([O-])CCCC(F)(F)C(F)(F)F)[C@H]3[C@@H]1CC[C@@H]2O` (stereo partly drawn) [FULVESTRANT], which Activity [1] is on record?
Answer: Its Activity is “Active”.

Question: And the GI50 [2]?
Answer: The GI50 was 0.17 nM.

Question: What about the Imax [3] of the same molecule?
Answer: The Imax was 43.8%.

Question: For `CCN(CCCCCCCC(=O)N[C@H](C(=O)N1C[C@H](O)C[C@H]1C(=O)N[C@@H](C)c1ccc(-c2scnc2C)cc1)C(C)(C)C)CCOc1ccc(C(=O)c2c(-c3ccc(O)cc3)sc3cc(O)ccc23)cc1`, which Ratio [4] is on record?
Answer: The Ratio was 64.

Question: And the Ratio [5]?
Answer: The Ratio was 0.4.

Question: What about the Ratio [6] of the same molecule?
Answer: The Ratio was 0.3.

Question: And the Ratio [7]?
Answer: The Ratio was 21.

Question: Which Activity [8] does the source give for `CC(C)C[C@H](NC(=O)[C@H](CCc1ccccc1)NC(=O)CN1CCOCC1)C(=O)N[C@@H](Cc1ccccc1)C(=O)N[C@@H](CC(C)C)C(=O)[C@@]1(C)CO1` here?
Answer: The Activity was “inactive”.

Question: What does the source list for `CCNCCc1ccc(CN(CC)c2cc(OC)ccc2[C@@H]2CCc3cc(O)ccc3C2)cc1` [ELACESTRANT]?
Answer: Ratio [5]: 171; Ratio [6]: 159; Ratio [7]: 89; GI50 [2]: 0.028 nM; Imax [3]: 25.7%

Question: With `CCN(CCOCCOCCOCCC(=O)N[C@H](C(=O)N1C[C@H](O)C[C@H]1C(=O)N[C@@H](C)c1ccc(-c2scnc2C)cc1)C(C)(C)C)CCOc1ccc(C(=O)c2c(-c3ccc(O)cc3)sc3cc(O)ccc23)cc1` as the molecule, how does the Ratio [4] read?
Answer: Its Ratio is 67.

Question: What about the Ratio [5] of the same molecule?
Answer: Its Ratio is 0.6.

Question: And the Ratio [6]?
Answer: Its Ratio is 0.4.

Question: What about the Ratio [7] of the same molecule?
Answer: The Ratio was 101.

Question: With `CC(=O)N[C@H](C(=O)N1C[C@H](O)C[C@H]1C(=O)N[C@@H](C)c1ccc(C2CC2)cc1)C(C)(C)C` as the molecule, how does the IC50 [9] read?
Answer: Its IC50 is 6.11 µM.

Question: With `CC(=O)N[C@H](C(=O)N1C[C@H](O)C[C@H]1C(=O)N[C@@H](C)c1ccc(C(C)(C)C)cc1)C(C)(C)C` as the molecule, how does the IC50 [9] read?
Answer: Its IC50 is 58.9 µM.

Question: With `CC(=O)N[C@H](C(=O)N1C[C@H](O)C[C@H]1C(=O)N[C@@H](C)c1ccc(-c2scnc2C)cc1)C(C)(C)C` as the molecule, how does the IC50 [9] read?
Answer: The IC50 was 0.196 µM.

Question: With `CC(=O)N[C@H](C(=O)N1C[C@H](O)C[C@H]1C(=O)N[C@@H](C)c1ccc(Cl)cc1)C(C)(C)C` as the molecule, how does the IC50 [9] read?
Answer: Its IC50 is 7.87 µM.

Question: Which IC50 [9] does the source give for `CC(=O)N[C@H](C(=O)N1C[C@H](O)C[C@H]1C(=O)N[C@@H](C)c1ccc(C(C)C)cc1)C(C)(C)C` here?
Answer: Its IC50 is 41 µM.

Question: For `O=C(c1ccc(OCCN2CCCCC2)cc1)c1c(-c2ccc(O)cc2)sc2cc(O)ccc12` [RALOXIFENE], which Activity [1] is on record?
Answer: The Activity was “Active”.

Question: What about the GI50 [2] of the same molecule?
Answer: Its GI50 is 0.079 nM.

Question: And the Imax [3]?
Answer: The Imax was 34%.

Question: For `CCN(CCOCCOCCOCC#Cc1cccc2c1CN(C1CCC(=O)NC1=O)C2=O)CCOc1ccc(C(=O)c2c(-c3ccc(O)cc3)sc3cc(O)ccc23)cc1` (stereo not drawn), which Ratio [10] is on record?
Answer: The Ratio was 124.

Question: And the Ratio [11]?
Answer: Its Ratio is 165.

Question: What about the Ratio [12] of the same molecule?
Answer: The Ratio was 146.

Question: And the Ratio [13]?
Answer: Its Ratio is 149.

Question: What does the source list for `CCN(CCCCCCC#Cc1cccc2c1CN(C1CCC(=O)NC1=O)C2=O)CCOc1ccc(C(=O)c2c(-c3ccc(O)cc3)sc3cc(O)ccc23)cc1` (stereo not drawn)?
Answer: Ratio [10]: 143; Ratio [11]: 174; Ratio [12]: 160; Ratio [13]: 135
